In ChEMBL document CHEMBL1150273, “Aza-peptidyl Michael acceptors. A new class of potent and selective inhibitors of asparaginyl endopeptidases (legumains) from evolutionarily diverse pathogens” (J Med Chem, 2008):
Active and inactive are the calls of the source. The calls are words filed in the database; no cut-off is given here.

Experiments:
Papain (Carica papaya) = target: T1, Papain (Carica papaya) (UniProt P00784); test: Inhibition of papain assessed as ratio of pseudo-first-order inhibition rate constant to inhibitor concentration
T1 sequence (whole entry): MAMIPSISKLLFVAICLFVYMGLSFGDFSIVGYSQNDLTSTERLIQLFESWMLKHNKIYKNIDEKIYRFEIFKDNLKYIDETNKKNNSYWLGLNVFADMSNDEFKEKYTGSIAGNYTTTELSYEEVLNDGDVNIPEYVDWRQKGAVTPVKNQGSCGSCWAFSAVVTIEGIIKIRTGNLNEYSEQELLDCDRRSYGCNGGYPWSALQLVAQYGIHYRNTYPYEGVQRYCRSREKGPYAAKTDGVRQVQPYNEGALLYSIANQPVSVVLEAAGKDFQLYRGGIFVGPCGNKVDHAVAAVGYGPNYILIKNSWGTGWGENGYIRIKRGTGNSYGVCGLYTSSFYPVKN
How it was run: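 Papain, about 0.29 mg/mL, incubated with inhibitor in 50 mM Hepes, 2.5 mM DTT, 2.5 mM EDTA, pH 7.5; aliquots taken over time into 53.7 µM Cbz-Phe-Arg-pNA; p-nitroanilide release read at 405 nm at room temperature; pseudo-first-order inactivation kinetics.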

[1] = target: Lys-gingipain HG66 (Porphyromonas gingivalis) (UniProt P72197); test: Inhibition of Porphyromonas gingivalis gingipain K assessed as ratio of pseudo-first-order inhibition rate constant to inhibitor concentration
How it was run: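 Gingipain K diluted to 4.61 nM in 0.2 M Tris-HCl, 0.1 M NaCl, 5 mM CaCl2, 2 mM DTT, pH 8.0 and incubated with inhibitor (DMSO) at room temperature; aliquots taken at intervals into buffer with Suc-Ala-Phe-Lys-AMC; fluorescence at 465 nm; pseudo-first-order kinetics.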

[2] = Inhibition of Schistosoma mansoni AE expressed in Pichia pastoris after 20 mins
How it was run: (§1)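 Recombinant AE zymogens expressed in Pichia pastoris; SmAE and TvAE1 autoactivated in 0.5 M sodium acetate, 4 mM DTT, pH 4.5, 37 °C, 3 h to overnight; IrAE used without activation. Buffer 0.1 M citrate phosphate, 4 mM DTT, pH 6.8 (SmAE, TvAE1) or pH 5.5 (IrAE). Inhibitor 2.0–0.0002 µM final, 20 min preincubation at room temperature; 10 µM final Cbz-Ala-Ala-Asn-AMC, 20 min; IC50 from RFU/min vs concentration.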

[3] = Inhibition of Ixodes ricinus AE expressed in Pichia pastoris after 20 mins; how it was run: as §1
[4] = Stability assessed as half life in citrate phosphate buffer at pH 5.8 in presence of dithiothreitol; format: physicochemical; conditions: citrate phosphate buffer with dithiothreitol
Schistosoma mansoni = test: Inhibition of Schistosoma mansoni AE assessed as ratio of pseudo-first-order inhibition rate constant to inhibitor concentration
How it was run: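 Autoactivated recombinant SmAE added to six inhibitor concentrations (0–1 µM final) in 0.1 M citrate phosphate, 2 mM DTT, pH 6.8 with 20 µM Cbz-Ala-Ala-Asn-AMC; progress followed every 2 s for 30 min at 25 °C (ex 355, em 460 nm); kobs/[I] by nonlinear regression, corrected for substrate by factor 1.33.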

Activity (Papain (Carica papaya))	Ratio [1]	half-life [4]	Ratio (Papain (Carica papaya))	Structure (SMILES)	IC50 [2]	IC50 [3]	Ratio (Schistosoma mansoni)
inactive	6 M⁻¹ s⁻¹	0.317 h		CCOC(=O)/C=C/C(=O)N(CC(N)=O)NC(=O)[C@H](C)NC(=O)[C@H](C)NC(=O)OCc1ccccc1	0.031 µM	0.0045 µM	
inactive	1 M⁻¹ s⁻¹	6.27 h		C[C@H](NC(=O)OCc1ccccc1)C(=O)N[C@@H](C)C(=O)NN(CC(N)=O)C(=O)/C=C/C(=O)N(C)Cc1ccccc1		< 0.001 µM	
	2 M⁻¹ s⁻¹		1 M⁻¹ s⁻¹	C[C@H](NC(=O)OCc1ccccc1)C(=O)N[C@@H](C)C(=O)NN(CC(N)=O)C(=O)/C=C/C(=O)N(Cc1ccccc1)Cc1ccccc1	0.045 µM	0.45 µM	5800 M⁻¹ s⁻¹
inactive	6 M⁻¹ s⁻¹			C[C@H](NC(=O)OCc1ccccc1)C(=O)N[C@@H](C)C(=O)NN(CC(N)=O)C(=O)/C=C/C(=O)N(C)Cc1cccc2ccccc12	0.035 µM	0.0055 µM	16900 M⁻¹ s⁻¹
